Among the data in ChEMBL document CHEMBL1127016, “Inhibitors of the protease from human immunodeficiency virus: synthesis, enzyme inhibition, and antiviral activity of a series of compounds containing the dihydroxyethylene transition-state isostere” (J Med Chem, 1993) are Ki, inhibition and Inhibition values, retold here.

Bounds are passed on as bounds.

The target in experiment [1] is Human immunodeficiency virus type 1 protease (Human immunodeficiency virus 1, UniProt Q72874). Kind of experiment: Inhibition of HIV-1 protease in vitro. The essentials:
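Recombinant HIV-1 protease refolded from E. coli inclusion bodies; substrate peptide H-Val-Ser-Gln-Asn-Tyr-Pro-Ile-Val-OH at 2.5 mM. 30 °C, 100 mM sodium acetate pH 5.5 (MOPS for pH 7), 10% glycerol, 5% ethylene glycol, 0.1% NP-40. Inhibitor added before enzyme, five to seven concentrations; stopped at 30 min with TFA, HPLC; Ki from Dixon plots.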

For experiment [2], the system named is Vaccinia virus. Nature of the experiment: Anti viral activity against vaccinia virus in CV-1 (monkey kidney) cells at 1 uM. Type of experiment: functional. The settings on record: Orthopoxvirus vaccinia, CV-1, in Primates.
The test system of experiment [3] is Vaccinia virus. Kind of experiment: Anti viral activity against vaccinia virus in CV-1 (monkey kidney) cells. Type of experiment: functional, Orthopoxvirus vaccinia. Also on record: concentration or dose not given beside the values.

As to `CC(C)[C@@H](C(=O)N[C@H]1c2ccccc2CC1O)[C@@H](O)[C@H](O)[C@H](CC1CCCCC1)NC(=O)c1ccccc1` (stereo not given in full), the Ki in experiment [1] was found to be 16 nM.
Regarding `CCC(C)[C@H](NC(=O)[C@H](C(C)C)[C@@H](O)[C@H](O)C(CC1CCCCC1)NC(=O)c1ccccc1OCSc1ccccc1)C(=O)NCc1nc2ccccc2[nH]1` (stereo not given in full), the inhibition at 1 µM with Vaccinia virus [2] is 86%. In experiment [1], this molecule showed a Ki of 5 nM.
In experiment [1], `CC(C)[C@@H](C(=O)N[C@H]1c2ccccc2CC1O)[C@@H](O)[C@H](O)[C@H](CC1CCCCC1)NC(=O)c1ncccc1OCCOc1ccccc1` (stereo not given in full) had a Ki of over 200 nM.
As for `CCC(C)[C@H](NC(=O)[C@H](C(C)C)[C@@H](O)[C@H](O)[C@H](CC1CCCCC1)NC(=O)c1ncccc1OCCOCCOC)C(=O)NCc1nc2ccccc2[nH]1` (stereo not given in full), the Ki in experiment [1] worked out at 100 nM. In the experiment on Vaccinia virus [3], this molecule registered an Inhibition of 0%.
For `CCC(C)[C@H](NC(=O)[C@H](C(C)C)[C@@H](O)[C@H](O)C(CC1CCCCC1)NC(=O)c1ccccc1OCCOCCOCCOC)C(=O)NCc1nc2ccccc2[nH]1` (stereo not given in full), in the experiment with Vaccinia virus [2], at 1 µM the inhibition was 65%. In experiment [1], the Ki was determined as 10 nM.
Molecule `CC(C)[C@@H](C(=O)N[C@H]1c2ccccc2CC1O)[C@@H](O)[C@H](O)C(CC1CCCCC1)NC(=O)c1ncccc1OCSc1ccccc1` (stereo not given in full) came in with an inhibition at 1 µM in the experiment with Vaccinia virus [2] of 0%. The Ki in experiment [1] stood at 600 nM.
The molecule `CCC(C)[C@H](NC(=O)[C@H](C(C)C)[C@@H](O)[C@H](O)[C@H](CC1CCCCC1)NC(=O)c1ccccc1OCCOc1ccccc1)C(=O)NCc1nc2ccccc2[nH]1` (stereo not given in full) registered a Ki in experiment [1] of 8 nM. For the same molecule, the Inhibition in the experiment with Vaccinia virus [3] stood at 86%.
With `CC(C)[C@@H](C(=O)N[C@H]1c2ccccc2CC1O)[C@@H](O)[C@H](O)[C@H](CC1CCCCC1)NC(=O)CCOCCOc1ccccc1` (stereo not given in full), the Ki in experiment [1] is over 200 nM.
Turning to `COCCOCCOCCOc1cccnc1C(=O)NC(CC1CCCCC1)[C@@H](O)[C@H](O)[C@H](C(=O)N[C@H]1c2ccccc2CC1O)C(C)C` (stereo not given in full), the Ki in experiment [1] is over 200 nM.
For `CCC(C)[C@H](NC(=O)[C@H](C(C)C)[C@@H](O)[C@H](O)C(CC1CCCCC1)NC(=O)c1ncccc1OCCOCCOCCOC)C(=O)NCc1nc2ccccc2[nH]1` (stereo not given in full), the inhibition at 1 µM with Vaccinia virus [2] was 0%. In addition, the Ki in experiment [1] was 100 nM.
In experiment [1], `COCCOCCOCCOc1ccccc1C(=O)NC(CC1CCCCC1)[C@@H](O)[C@H](O)[C@H](C(=O)N[C@H]1c2ccccc2CC1O)C(C)C` (stereo not given in full) returned an inhibition constant (Ki) of over 200 nM.
`CC[C@H](C)[C@H](NC(=O)[C@H](C(C)C)[C@@H](O)[C@H](O)[C@H](CC1CCCCC1)NC(=O)c1ccccc1)C(=O)NCc1nc2ccccc2[nH]1` yielded a Ki in experiment [1] of 36 nM.
For `CC[C@H](C)[C@H](NC(=O)[C@H](C(C)C)[C@@H](O)[C@H](O)[C@H](CC1CCCCC1)NC(=O)C1CCCCC1)C(=O)NCc1ccccn1`, in experiment [1], the Ki worked out at 22 nM.
Molecule `COCCOCCOc1cccnc1C(=O)N[C@@H](CC1CCCCC1)[C@@H](O)[C@H](O)[C@H](C(=O)N[C@H]1c2ccccc2CC1O)C(C)C` (stereo not given in full) yielded an inhibition constant (Ki) in experiment [1] of over 200 nM.
In turn, `COCCOCCOc1ccccc1C(=O)N[C@@H](CC1CCCCC1)[C@@H](O)[C@H](O)[C@H](C(=O)N[C@H]1c2ccccc2CC1O)C(C)C` (stereo not given in full) gave a Ki in experiment [1] of 200 nM.
As for `CCC(C)[C@H](NC(=O)[C@H](C(C)C)[C@@H](O)[C@H](O)[C@H](CC1CCCCC1)NC(=O)CCOCCOc1ccccc1)C(=O)NCc1nc2ccccc2[nH]1` (stereo not given in full), in experiment [1], affinity was put at a Ki of 4 nM. Moreover, the Inhibition with Vaccinia virus [3] was found to be 65%.
For the molecule `CC(C)[C@@H](C(=O)N[C@H]1c2ccccc2CC1O)[C@@H](O)[C@H](O)C(CC1CCCCC1)NC(=O)c1ccccc1OCSc1ccccc1` (stereo not given in full), in the experiment with Vaccinia virus [2], the inhibition at 1 µM was 0%. In addition, in experiment [1], affinity was put at a Ki of 200 nM.
In the experiment with Vaccinia virus [2], `CCC(C)[C@H](NC(=O)[C@H](C(C)C)[C@@H](O)[C@H](O)C(CC1CCCCC1)NC(=O)c1ncccc1OCSc1ccccc1)C(=O)NCc1nc2ccccc2[nH]1` (stereo not given in full) displayed an inhibition at 1 µM of 0%. This molecule also returned a Ki in experiment [1] of 140 nM.
For `CC(C)[C@@H](C(=O)N[C@H]1c2ccccc2CC1O)[C@@H](O)[C@H](O)[C@H](CC1CCCCC1)NC(=O)c1ccccc1OCCOc1ccccc1` (stereo not given in full), the Ki in experiment [1] is over 200 nM.
On to `CCC(C)[C@H](NC(=O)[C@H](C(C)C)[C@@H](O)[C@H](O)[C@H](CC1CCCCC1)NC(=O)c1ncccc1OCCOc1ccccc1)C(=O)NCc1nc2ccccc2[nH]1` (stereo not given in full), for which, in experiment [1], the Ki was over 200 nM. In the experiment on Vaccinia virus [3], this molecule had an Inhibition of 0%.
As for `CCC(C)[C@H](NC(=O)[C@H](C(C)C)[C@@H](O)[C@H](O)C(CC1CCCCC1)NC(=O)C(Cc1c[nH]cn1)NC(=O)COc1cccc2ccccc12)C(=O)NCc1ccccn1` (stereo not given in full), the Ki in experiment [1] is under 1 nM.
In turn, `CCC(C)[C@H](NC(=O)[C@H](C(C)C)[C@@H](O)[C@H](O)[C@H](CC1CCCCC1)NC(=O)c1ccc(C)cc1OCCOc1ccccc1)C(=O)NCc1nc2ccccc2[nH]1` (stereo not given in full) displayed a Ki in experiment [1] of 48 nM. This molecule also registered an Inhibition in the experiment on Vaccinia virus [3] of 48%.
`CCC(C)[C@H](NC(=O)[C@H](C(C)C)[C@@H](O)[C@H](O)[C@H](CC1CCCCC1)NC(=O)c1ccccc1OCCOCCOC)C(=O)NCc1nc2ccccc2[nH]1` (stereo not given in full) registered a Ki in experiment [1] of 5 nM. The same molecule returned an Inhibition in the experiment on Vaccinia virus [3] of 56%.
